# Screens from PubChem BioAssay.
# Runt-SMMHC FRET: inhibitors of RUNX1 Runt–CBFb-SMMHC binding, primary screen, biochemical, FRET, Cerulean-Runt, Venus-CBFb-SMMHC, uHTS; AID 1434, 2008; inhibition, % at 20 µM; hit rate 0.74% among 220,000; Cerulean-Runt/Venus-CBFb-SMMHC FRET ratio 530/480, 1 h; Runt-related transcription factor 1 (Homo sapiens) + Core-binding factor subunit beta …;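 active means mean inhibition across duplicate retests at 20 µM reaching about 50%, limit read from the data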;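 further: inhibitors lower the FRET ratio by blocking Runt binding to CBFb-SMMHC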
# Wee1 degr inh: Wee1 degradation inhibitors, primary screen, cell-based, HeLa, Wee1K328M-luciferase, luminescence. Wee1-like protein kinase (Homo sapiens), P30291. hit rate 1.2% among 220,000. HeLa Luc-Wee1K328M stability; 100% = proteasome inhibitor MG132 effect. reporter increase, % at 5 µM;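 active means activation above the mean of all tested compounds plus 3 SD, set per screening run, cut at about 8.8% in these data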;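 further: cells exposed to compound for 20 h before luminescence read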
# RanGTP-Impb inh: inhibitors of RanGTP-importin-beta interaction, primary screen, biochemical, FRET, CFP-Ran, YFP-importin-beta, homogeneous | Ran GTPase (GTP-bound) - importin-beta complex | cell-free CFP-Ran/YFP-importin-beta FRET ratio | inhibition, % (test concentration not listed) | hit rate 1.1% among 300,000;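 active means more than half of the replicate wells show a fall in the fluorescence ratio signal beyond about 16%, limit read from the data, passing the limit was not always enough; inconclusive means exactly half of the replicate wells pass the set limit; inactive means fewer than half of replicates pass the limit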
# proKLK7 act: proKLK7 zymogen activators, primary screen, biochemical, fluorescence intensity; Kallikrein-7 (Homo sapiens), P49862; purified proKLK7, EDANS-DABCYL substrate fluorescence; 100% is mature enzyme control, 0% vehicle; activation, % at 7 µM; hit rate 0.9% among 370,000; AID 652039, 2013;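 active means activation above the mean of all tested compounds plus 3 SD, computed per campaign excluding outliers beyond control limits, cut at about 13% in these data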
# Target sequence (P49862 whole entry, looked up): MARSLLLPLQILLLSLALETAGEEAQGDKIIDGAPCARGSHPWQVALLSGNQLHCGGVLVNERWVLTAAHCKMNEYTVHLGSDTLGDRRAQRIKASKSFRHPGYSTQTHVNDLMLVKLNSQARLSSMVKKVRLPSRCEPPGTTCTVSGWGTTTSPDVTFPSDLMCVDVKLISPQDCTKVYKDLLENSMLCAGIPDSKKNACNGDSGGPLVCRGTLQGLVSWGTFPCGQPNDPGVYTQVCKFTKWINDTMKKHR
# AI-2 QS modul: Vibrio harveyi AI-2 quorum sensing modulators, primary screen, JMH597 strain, luminescence/OD600 ratio. Vibrio harveyi JMH597 AI-2 luminescence/OD600 ratio, 9 h; stronger effect = lower value; strain lacks LuxN and CqsS sensors; 0 = neutral-control median. activity change, % at 7.5 µM. hit rate 0.4% among 300,000. AID 2094, 2009; in the data active means activity change below about -75%, passing the limit was not always enough; inconclusive means no clear call, values can overlap the other calls;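 further: luminescence divided by OD600 gain over 9 h not by final OD600 alone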
# Runt-CBFb FRET: inhibitors of RUNX1 Runt–CBFb binding, primary screen, biochemical, FRET, Cerulean-Runt, Venus-CBFb, uHTS. Cerulean-Runt/Venus-CBFb FRET ratio 530/480, 1 h. inhibition, % at 20 µM. hit rate 0.46% among 220,000;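 active means inhibition over about 50% at 20 µM in the single-dose screen, limit read from the data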
#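 Measured by: fluorescence energy transfer, 422 nm excitation, 530/480 nm emission; test system: Cerulean-tagged RUNX1 Runt domain (FRET donor) fusion protein; buffer or medium: Tris pH 7.5 buffer with BSA; compound: one dose, 20 µM compound, 1% DMSO; times: two 1 h room-temperature incubations shielded from light; benchmarks: unlabeled CBFb 5 µM, positive control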
# Numbers stand for hits; i = inactive; ? = inconclusive; nt = no result given. Most compounds without a hit are left out; they make up all but 2.9% or so of the library.
SMILES,Runt-SMMHC FRET,Wee1 degr inh,RanGTP-Impb inh,proKLK7 act,AI-2 QS modul,Runt-CBFb FRET
CCCCN1C[C@H](COC(=O)CCC)Oc2cccc(F)c2S1(=O)=O,nt,nt,nt,i,nt,nt
CCOC(=O)C1(CC2CCCCO2)CCN(S(=O)(=O)c2c(C)nn(C)c2C)CC1 (configuration not stated),i,i,i,i,i,i
NC(=O)c1ccc2c(=O)n3c(-c4cc(Cl)c(N)c(Cl)c4)csc3nc2c1,i,nt,i,i,i,i
COc1ccc(C2(C)NC(=O)N(CC(=O)Nc3ccc(Br)c(C)c3)C2=O)cc1OC (configuration not stated),nt,nt,21,i,i,nt
O=c1c(/C=C(\O)c2ccccc2)nc2ccccc2n1-c1ccccc1,i,i,72,i,i,i
O=[N+]([O-])c1cccnc1Oc1ccc(C2SCCS2)cc1,i,i,i,i,i,i
CC(C)=CC(=O)Nc1nc2ccc([N+](=O)[O-])cc2s1,i,i,i,i,i,i
Cc1cc(C)c2c3c(sc2n1)C(=O)N(c1ccccc1C)CC(=O)N3,i,9.5,i,i,i,i
COC(=O)[C@]12C[C@H](CC(=O)N3CCCCC3)C(=O)N(CCC3=CCCCC3)C1=C[C@H](COCc1ccccc1)O[C@@H]2C,nt,nt,nt,i,nt,nt
N#Cc1c2ccc(O)cc2n2ccccc12,86,i,19,i,i,i
COc1ccc(N2CCN(C3CCCN(C(=O)CN4CCOC4=O)C3)CC2)cc1 (configuration not stated),nt,nt,i,i,i,nt
COc1ccc(OC)c(Nc2nc(NCc3ccco3)nc(N)c2[N+](=O)[O-])c1,i,8.9,i,i,i,i
COc1ccc(N/C=C/C(=O)c2ccc(OC)c(OC)c2)cc1,i,i,i,i,i,i
C[C@H](O)[C@@H]1CN2CCc3ccc(-c4ccc5c(c4)OCO5)cc3[C@@H]2C[C@@H]1N(C)C(=O)c1cccc(Cl)c1,nt,nt,nt,i,nt,nt
Cc1cccn2c(=O)c3cc(C(=O)NCCCn4ccnc4)n(C)c3nc12,i,i,i,i,i,i
Cc1c(C(=O)NCc2ccc3c(c2)OCO3)sc(=O)n1Cc1ccc(-c2ccccc2)cc1,nt,nt,nt,i,nt,nt
Cc1cc(/C=C2\SC(=S)N(C)C2=O)c(C)n1-c1ccc(O)cc1,i,i,37,i,i,i
N=c1c(S(=O)(=O)c2ccc(Cl)cc2)cc2c(=O)n3ccccc3nc2n1C1CCCC1,nt,nt,132,i,i,nt
CCCCn1c(N)c(N(CC)C(=O)c2ccc(C)cc2)c(=O)[nH]c1=O,nt,nt,i,i,i,nt
CC(C)C(=O)NC(c1ccco1)c1ccc2cccnc2c1O (configuration not stated),i,i,i,i,i,i
COc1cc(/C=C/C(=O)OC(C)C(=O)c2ccccc2)cc(OC)c1OC (configuration not stated),nt,nt,?,i,i,nt
CCN(CC)c1ccc2cc(-c3nnc(-c4ccccc4)o3)c(=O)oc2c1,83,i,115,i,i,i
COC(=O)[C@]12C[C@H](CC(=O)NCc3ccc(OC)c(OC)c3)C(=O)N(Cc3ccc4c(c3)OCO4)C1=C[C@H](C(C)C)O[C@@H]2C1CC1,nt,nt,nt,i,nt,nt
CC(C)N1CCc2c(sc(NC(=O)Cc3ccccc3)c2C(N)=O)C1,nt,nt,140,i,i,nt
Cc1cc(-n2ccnc2)n2c(nc3ccccc32)c1C#N,i,i,i,i,i,i
SMILES,Runt-SMMHC FRET,Wee1 degr inh,RanGTP-Impb inh,proKLK7 act,AI-2 QS modul,Runt-CBFb FRET
CCCCNC(=O)c1cc2c(=O)n3cccc(C)c3nc2n1C,i,nt,nt,nt,nt,i
N#Cc1c2ccc(OCC(=O)NCc3ccco3)cc2n2ccccc12,nt,nt,21,i,i,nt
NC(c1csc(Nc2nccc(C(F)(F)F)n2)n1)C1CCCCC1 (configuration not stated),nt,nt,nt,i,nt,nt
C/C(CC(=O)N1CCCC1)=N\NC(=O)c1cc2ccccc2cc1O,i,12,?,i,i,i
Cc1cccn2cc(-c3ccc(Cl)cc3)nc12,i,i,i,i,i,i
CNc1cccc(-c2ccc(C(=O)N3CCOCC3)cc2)n1,nt,nt,nt,i,nt,nt
CN1CCc2c(sc(NC(=O)c3ccc([N+](=O)[O-])o3)c2C(N)=O)C1,nt,nt,nt,i,-102,nt
O=C(O)c1ccccc1S,i,12,nt,nt,nt,i
CCN(CC)Cc1cc(C(=O)O)c(C)o1,nt,i,i,i,i,nt
Cc1ccccc1NC(=S)C1=C(O)c2sccc2N(C)S1(=O)=O,50,i,89,i,i,i
Cc1ccc(Cc2c(C)c(C#N)c3[nH]c4ccccc4n3c2=O)cc1,i,i,21,i,i,i
Cc1cc(=O)oc2n[nH]c(-c3ccccc3)c12,i,i,i,i,i,i
Cc1cc(/C=C2\SC(=Nc3ccccc3)NC2=O)c(C)n1-c1ccc(S(N)(=O)=O)cc1,i,i,20.8,i,i,i
CC(CCCC(C)(C)O)NC(=O)c1ccc(OC2CCN(C(=O)C3CC3)CC2)cc1 (configuration not stated),i,8.9,i,i,i,i
O=C(O/N=C(\c1ccccc1)c1ccncc1)c1ccccc1Cl,i,9.6,i,i,i,i
Cc1ccc(S(=O)(=O)Oc2ccc(C3C4=C(CCCC4=O)N(CCC(=O)O)C4=C3C(=O)CCC4)cc2Cl)cc1,nt,i,129,i,i,i
Cc1nnc(SCc2cc(=O)oc3cc(O)ccc23)n1Cc1ccccc1,127,i,i,i,i,85
COC(=O)[C@]12C[C@H](CC(=O)NCc3ccc(OC)c(OC)c3)C(=O)N(Cc3ccccc3)C1=C[C@H](C(C)(C)C)O[C@@H]2C,nt,nt,nt,i,nt,nt
N#Cc1c2c(c(NCCCN3CCOCC3)n3c1nc1ccccc13)CCC2,i,i,i,i,i,i
CC(C)(C)OC(=O)CN1C(=O)S/C(=C\c2ccc(-c3cccc(C(=O)O)c3)o2)C1=O,nt,nt,35,nt,i,nt
CC1=C(C(=O)Nc2ccccn2)C(c2ccc(Cl)cc2)NC(=S)N1 (configuration not stated),i,9.9,i,i,i,i
O=C(CNC(=O)c1ccco1)OCc1ccc(Br)cc1,nt,nt,i,nt,-76,nt
Cc1cccc(Oc2coc3cc(OC(=O)c4cccs4)ccc3c2=O)c1,i,11,i,41,i,i
CCCc1cc(-n2ccnc2)n2c(nc3ccccc32)c1C#N,62,i,?,i,i,88
Cn1c2ccccc2c(=O)c2cc(C#Cc3ccc(N)cc3)ccc21,nt,nt,50,i,i,nt
CN1CCc2c(sc(NC(=O)c3cc(Cl)sc3Cl)c2C(N)=O)C1,nt,nt,147,i,i,nt
O=C(COC(=O)CCNS(=O)(=O)c1ccccc1)NC(=O)c1ccccc1,nt,nt,?,i,i,nt
Cc1cc(/C=C2\SC(=S)NC2=O)c(C)n1-c1cccc(O)c1,i,i,20,i,i,i
Cc1c(NC(=S)N/N=C/c2cccc(O)c2)c(=O)n(-c2ccccc2)n1C,i,i,i,i,i,i
